In ChEMBL document CHEMBL3244193, “Design of species- or isozyme-specific enzyme inhibitors. 3. Species and isozymic differences between mammalian and bacterial adenylate kinases in substituent tolerance in an enzyme-substrate complex” (J Med Chem, 1979):

Legend:
[1] = substrate: Nc1ncnc2c1ncn2[C@@H]1O[C@H](COP(=O)(O)OP(=O)(O)OP(=O)(O)O)[C@@H](O)[C@H]1O; conditions: Rattus norvegicus; Sprague-Dawley
[2] = substrate: CCCSc1nc2c(N)ncnc2n1[C@@H]1O[C@H](COP(=O)(O)OP(=O)(O)OP(=O)(O)O)[C@@H](O)[C@H]1O; experiment: (§1) Activity of Sprague-Dawley rat muscle adenylate kinase by Lineweaver-Burk plot analysis relative to ATP
Method in brief: (§2)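 Substrate kinetics in a pyruvate kinase/lactate dehydrogenase-coupled assay: 0.1 M Tris-HCl pH 7.6, 2 mM MgSO4, 0.12 M KCl, 0.3 mM PEP, 0.38 mM NADH, 0.25 mM AMP. A340 change over 5 min at 23 °C. Derivatives screened first at ca. 0.8 mM. Five or more substrate levels; KM and Vmax (relative to ATP) taken from linear Lineweaver-Burk plots.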

[3] = substrate: O=C(CI)NCCCCCNc1ncnc2c1ncn2[C@@H]1O[C@H](COP(=O)(O)OP(=O)(O)OP(=O)(O)O)[C@@H](O)[C@H]1O; experiment: as §1
Method in brief: as §2

[4] = substrate: Nc1ncnc2c1ncn2[C@@H]1O[C@H](COP(=O)(O)OP(=O)(O)OP(=O)(O)O)[C@@H](O)[C@H]1O; experiment: as §1
Method in brief: as §2

[5] = substrate: CSc1nc2c(N)ncnc2n1[C@@H]1O[C@H](COP(=O)(O)OP(=O)(O)OP(=O)(O)O)[C@@H](O)[C@H]1O; experiment: as §1
Method in brief: as §2

[6] = substrate: CCCSc1nc2c(N)ncnc2n1[C@@H]1O[C@H](COP(=O)(O)OP(=O)(O)OP(=O)(O)O)[C@@H](O)[C@H]1O; experiment: (§3) Activity of Sprague-Dawley rat liver adenylate kinase 3 by Lineweaver-Burk plot analysis
Method in brief: as §2

[7] = substrate: O=C(CI)NCCCCCNc1ncnc2c1ncn2[C@@H]1O[C@H](COP(=O)(O)OP(=O)(O)OP(=O)(O)O)[C@@H](O)[C@H]1O; experiment: as §3
Method in brief: as §2

[8] = substrate: Nc1ncnc2c1nc(SCCO)n2[C@@H]1O[C@H](COP(=O)(O)OP(=O)(O)OP(=O)(O)O)[C@@H](O)[C@H]1O; experiment: as §3
Method in brief: as §2

[9] = substrate: CCSc1nc2c(N)ncnc2n1[C@@H]1O[C@H](COP(=O)(O)OP(=O)(O)OP(=O)(O)O)[C@@H](O)[C@H]1O; experiment: as §3
Method in brief: as §2

[10] = substrate: Nc1ncnc2c1ncn2[C@@H]1O[C@H](COP(=O)(O)OP(=O)(O)OP(=O)(O)O)[C@@H](O)[C@H]1O; experiment: as §3
Method in brief: as §2

[11] = substrate: CSc1nc2c(N)ncnc2n1[C@@H]1O[C@H](COP(=O)(O)OP(=O)(O)OP(=O)(O)O)[C@@H](O)[C@H]1O; experiment: as §3
Method in brief: as §2

[12] = substrate: CCCSc1nc2c(N)ncnc2n1[C@@H]1O[C@H](COP(=O)(O)OP(=O)(O)OP(=O)(O)O)[C@@H](O)[C@H]1O; experiment: (§4) Activity of Sprague-Dawley rat liver adenylate kinase 3 by Lineweaver-Burk plot analysis relative to ATP
Method in brief: as §2

[13] = substrate: O=C(CI)NCCCCCNc1ncnc2c1ncn2[C@@H]1O[C@H](COP(=O)(O)OP(=O)(O)OP(=O)(O)O)[C@@H](O)[C@H]1O; experiment: as §4
Method in brief: as §2

[14] = substrate: Nc1ncnc2c1nc(SCCO)n2[C@@H]1O[C@H](COP(=O)(O)OP(=O)(O)OP(=O)(O)O)[C@@H](O)[C@H]1O; experiment: as §4
Method in brief: as §2

[15] = substrate: CCSc1nc2c(N)ncnc2n1[C@@H]1O[C@H](COP(=O)(O)OP(=O)(O)OP(=O)(O)O)[C@@H](O)[C@H]1O; experiment: as §4
Method in brief: as §2

[16] = substrate: Nc1ncnc2c1ncn2[C@@H]1O[C@H](COP(=O)(O)OP(=O)(O)OP(=O)(O)O)[C@@H](O)[C@H]1O; experiment: as §4
Method in brief: as §2

[17] = substrate: CSc1nc2c(N)ncnc2n1[C@@H]1O[C@H](COP(=O)(O)OP(=O)(O)OP(=O)(O)O)[C@@H](O)[C@H]1O; experiment: as §4
Method in brief: as §2

B1: Adenylate kinase isoenzyme 1 (Rattus norvegicus), P39069 (protein)
chain: MEDKLKKAKIIFVVGGPGSGKGTQCEKIVQKYGYTHLSTGDLLRAEVSSGSSRGKMLSSIMEKGELVPLETVLDMLRDAMLAKVDSSNGFLIDGYPREVKQGEEFERKIAQPTLLLYVDAGPETMTQRLLKRGETSGRVDDNEETIKKRLETYYKATEPVISFYDKRGIVRKVNAEGSVDTVFSQVCTYLDSLK
- Km [1]: 650 µM
- Vmax [2]: 0%
- Vmax [3]: 0%
- Vmax [4]: 100%
- Vmax [5]: 0%

B2: GTP:AMP phosphotransferase AK3, mitochondrial (Rattus norvegicus), P29411 (protein)
chain: MGASGRLLRAVIMGAPGSGKGTGSSRITKHFELKHLSSGDLLRQNMLQGTEIAVLAKSFIDQGKLIPDDDMTRLALHELKNLTQCSWLLDGFPRTLPQAEALDRVYQIDTVINLNVPFEVIKLRLTARWIHPASGRVYNIEFNPPKTVGIDDLTGEPLIQREDDKPETVIKRLKAYEAQTEPVLQYYQKKGVLETFSGTETNKIRPHVYSFLQMKVPETIQKASVTP
- Km [6]: 40 µM
- Km [7]: 400 µM
- Km [8]: 120 µM
- Km [9]: 70 µM
- Km [10]: 90 µM
- Km [11]: 150 µM
- Vmax [12]: 10.4%
- Vmax [13]: 8.9%
- Vmax [14]: 12.5%
- Vmax [15]: 11.4%
- Vmax [16]: 100%
- Vmax [17]: 8.3%
